For assay [1], the target named is Lysophosphatidic acid receptor 1 (Rattus norvegicus, UniProt P61794). The assay is described as follows: Antagonist activity at LPA1 receptor in rat hepatic stellate cells assessed as inhibition of lysophosphatidic acid-induced intracellular calcium influx. The assay is classed as functional, cell-based. In short, it runs like this: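 Stellate cells isolated from male Wistar rat liver, seeded overnight at 24,000 cells/well. Loaded with 4 µM Fluo-3 AM in buffer (0.1% BSA, 20 mM Hepes, HBSS, 2.5 mM probenecid), 37 °C, 1 h, then FLIPR Ca2+ read. Test substance added with LPA at 5 µM final. LPA without compound = 100%, no LPA = 0%. IC50 is the mean of at least two runs.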
Sequence of Lysophosphatidic acid receptor 1 (Rattus norvegicus, UniProt P61794) (P61794 whole entry): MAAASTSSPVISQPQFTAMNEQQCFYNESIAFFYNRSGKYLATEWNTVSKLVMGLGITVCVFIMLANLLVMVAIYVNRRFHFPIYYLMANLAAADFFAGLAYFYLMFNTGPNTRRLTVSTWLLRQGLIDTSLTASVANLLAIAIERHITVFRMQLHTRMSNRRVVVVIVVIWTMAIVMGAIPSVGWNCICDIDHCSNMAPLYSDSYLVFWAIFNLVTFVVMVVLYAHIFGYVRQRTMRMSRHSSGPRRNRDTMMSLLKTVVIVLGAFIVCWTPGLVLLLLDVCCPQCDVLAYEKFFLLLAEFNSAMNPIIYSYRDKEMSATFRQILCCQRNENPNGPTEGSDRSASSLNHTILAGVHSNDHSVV
On the technique in general: Calcium flux is commonly read through the fluorescence of an indicator in the cells.

In assay [2] the target is Lysophosphatidic acid receptor 1 (Homo sapiens, UniProt Q92633). The assay is described as follows: Antagonist activity at human recombinant LPA1 receptor expressed in CHOK1 cells assessed as inhibition of lysophosphatidic acid-induced intracellular calcium influx. The assay is classed as functional, cell-based, CHO-K1. The essentials: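 LPA1-transfected CHO-K1 cells grown in aMEM/F12 with 400 µg/ml Zeocin and 7% FBS. Loaded with Fluo-3 AM in 20 mM Hepes/HBSS/2.5 mM probenecid, 1 h, 37 °C. Washed, resuspended with 0.1% BSA, 24,000 cells/well. FLIPR fluorescence (ex 488/em 540 nm) read before and after compound addition, with or without 1 µM LPA. IC50 is the mean of at least two runs.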
Sequence of Lysophosphatidic acid receptor 1 (Homo sapiens, UniProt Q92633) (Q92633 whole entry): as the sequence (P61794 whole entry) above, with A4I, S8I, Q22P, Y40H, V61I, D193E, H194N, V269I, N331S, N335T counted along it

Data on 12 compounds can be found in ChEMBL document CHEMBL1139961, “Synthesis and evaluation of isoxazole derivatives as lysophosphatidic acid (LPA) antagonists” (Bioorg Med Chem Lett, 2007).

Turning to `CC(OC(=O)Nc1conc1-c1ccc(CSCCS(=O)(=O)O)cc1)c1ccccc1Cl` (centres undefined), the half-maximal inhibitory concentration (IC50) (in general, the midpoint of a concentration-inhibition curve) came out at 74 nM in assay [1] and 430 nM in assay [2].
Regarding `CC(OC(=O)Nc1ccccc1-c1ccc(CSCCC(=O)O)cc1)c1ccccc1Cl` (centres undefined), the half-inhibitory concentration (IC50) in assay [1] is over 20000 nM; in assay [2], over 40000 nM.
The corresponding values for `CC(OC(=O)Nc1conc1-c1ccc(CCCCC(=O)O)cc1)c1ccccc1Cl` (centres undefined) are 72 nM and 200 nM.
For `CC(OC(=O)Nc1conc1-c1ccc(CCC(C)(C)CC(=O)O)cc1)c1ccccc1Cl` (centres undefined), the half-inhibitory concentration (IC50) is 120 nM in assay [1] and 370 nM in assay [2].
As to `CC(OC(=O)Nc1conc1-c1ccc(NC(=O)CCC(=O)O)cc1)c1ccccc1Cl` (centres undefined), the results for the IC50 in assay [1] and in assay [2] were 73 nM and 140 nM, respectively.
The like results for `CC(OC(=O)Nc1cnoc1-c1ccc(CSCCC(=O)O)cc1)c1ccccc1Cl` (centres undefined) were, in that order, 81 nM and 260 nM.
As to `CC(OC(=O)Nc1conc1-c1ccc(CSCCC(=O)O)cc1)c1ccccc1Cl` (centres undefined), the 50% inhibitory concentration (IC50) in assay [1] is 49 nM; in assay [2] it was 220 nM.
As for `CC(OC(=O)Nc1conc1-c1ccc(CCSCC(=O)O)cc1)c1ccccc1Cl` (centres undefined), the half-inhibitory concentration (IC50) in assay [1] came out at 100 nM; in assay [2] it was 130 nM.
`CC(OC(=O)Nc1conc1-c1ccc(CSCCC(=O)O)cc1)C1=C(Cl)CCCC1` (centres undefined): the IC50 in assay [1] is 56 nM; in assay [2], 170 nM.
The corresponding values for `CC(OC(=O)Nc1conc1-c1ccc(CSCCC(=O)O)cc1)C1=C(Cl)CCC1` (centres undefined) are 29 nM and 130 nM.
In the case of `Cc1noc(-c2ccc(CSCCC(=O)O)cc2)c1NC(=O)OC(C)c1ccccc1Cl` (centres undefined), the results for the IC50 in assay [1] and in assay [2] were 160 nM and 510 nM, respectively.
Regarding `CC(OC(=O)Nc1conc1-c1ccc(CS(=O)(=O)CCC(=O)O)cc1)c1ccccc1Cl` (centres undefined), the half-inhibitory concentration (IC50) came to 110 nM in assay [1] and 280 nM in assay [2].
